Experimental data from ChEMBL document CHEMBL1143743, “A new class of anti-thrombosis hexahydropyrazino-[1',2':1,6]pyrido-[3,4-b]-indole-1,4-dions: design, synthesis, logK determination, and QSAR analysis” (Bioorg Med Chem, 2007).

Columns and labels:
Rattus norvegicus [1] = assay: Antithrombotic activity in Wistar rat assessed as wet thrombus weight at 0.5 umol/kg, iv; format: functional
Procedure, shortened: (§1)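 Male Wistar rats (250–300 g) under ip pentobarbital sodium (80.0 mg/kg). Arteriovenous shunt: polyethylene tube holding a weighed 6 cm thread, filled with heparin sodium (50 IU/ml in NS), joins left jugular vein to right carotid artery. Heparin, then compound in NS (kept on ice), injected through the tube; blood flows 15 min. Thread weighed wet, then dry after 2 weeks in a desiccator.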

Rattus norvegicus [2] = assay: Antithrombotic activity in Wistar rat assessed as dry thrombus weight at 0.5 umol/kg, iv; format: functional; procedure, shortened: as §1
[3] = HPLC retention, log K of the compound
Rattus norvegicus [4] = assay: Antithrombotic activity in Wistar rat assessed as wet thrombus weight at 5 nmol/kg, iv; format: functional; procedure, shortened: as §1
Rattus norvegicus [5] = assay: Antithrombotic activity in Wistar rat assessed as wet thrombus weight at 0.5 nmol/kg, iv; format: functional; procedure, shortened: as §1
Rattus norvegicus [6] = assay: Antithrombotic activity in Wistar rat assessed as dry thrombus weight at 5 nmol/kg, iv; format: functional; procedure, shortened: as §1
Rattus norvegicus [7] = assay: Antithrombotic activity in Wistar rat assessed as dry thrombus weight at 0.5 nmol/kg, iv; format: functional; procedure, shortened: as §1
Rattus norvegicus [8] = assay: Antithrombotic activity in Wistar rat assessed as wet thrombus weight at 0.5 umol/kg, po; format: functional
Procedure, shortened: (§2)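 Compound in NS given orally to male Wistar rats (250–300 g), which were then anesthetized with ip pentobarbital sodium (80.0 mg/kg). Thirty min later the carotid artery and jugular vein were exposed. Blood ran 15 min through a polyethylene-tube shunt holding a thread. Wet thrombus weighed, then dry weight recorded after 2 weeks in a desiccator.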

Rattus norvegicus [9] = assay: Antithrombotic activity in Wistar rat assessed as dry thrombus weight at 0.5 umol/kg, po; format: functional; procedure, shortened: as §2
Plasma [10] = assay: Inhibition of ADP-induced platelet aggregation in pig platelet rich plasma; format: functional, cell-free; conditions: Sus scrofa
Procedure, shortened: (§3)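 Pig blood anticoagulated with 0.38% sodium citrate (final). PRP taken at 100 g for 10 min, PPP at 1,500 g for 10 min, platelets adjusted to 2 × 10⁸/ml with autologous PPP. Compound in NS (1–0.01 μmol/L final) added to 0.5 ml PRP. Aggregation induced with PAF (10^-7 mol/L final) or ADP (10^-5 mol/L final), followed turbidimetrically at 37 °C for 5 min. Peak height (Am%) compared with NS control; IC50 derived.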

Plasma [11] = assay: Inhibition of PAF-induced platelet aggregation in pig platelet rich plasma; format: functional, cell-free; conditions: Sus scrofa; procedure, shortened: as §3
Rattus norvegicus [12] = assay: Antithrombotic activity in Wistar rat assessed as wet thrombus weight at […], iv; format: functional
Rattus norvegicus [13] = assay: Antithrombotic activity in Wistar rat assessed as dry thrombus weight at […], iv; format: functional

log K [3]	Structure (SMILES)	Activity (Rattus norvegicus [1]) [mg]	Activity (Rattus norvegicus [2]) [mg]	other results
-0.16	O=C1N[C@@H](CO)C(=O)N2Cc3[nH]c4ccccc4c3C[C@@H]12	9.44	2.98	
0.97	CSCC[C@@H]1NC(=O)[C@@H]2Cc3c([nH]c4ccccc34)CN2C1=O	10.41	3.28	
0.21	NC(=O)C[C@@H]1NC(=O)[C@@H]2Cc3c([nH]c4ccccc34)CN2C1=O	9.54	3.03	
1.26	CCC(C)[C@@H]1NC(=O)[C@@H]2Cc3c([nH]c4ccccc34)CN2C1=O (stereo partly drawn)	12.45	3.95	
-0.26	NCCCC[C@@H]1NC(=O)[C@@H]2Cc3c([nH]c4ccccc34)CN2C1=O	12.78	4.06	Activity (Rattus norvegicus [8]): 11.75 mg; Activity (Rattus norvegicus [9]): 3.73 mg
0.97	CC(C)[C@@H]1NC(=O)[C@@H]2Cc3c([nH]c4ccccc34)CN2C1=O	8.19	1.2	IC50 (Plasma [10]): 112 nM; IC50 (Plasma [11]): 294 nM; Activity (Rattus norvegicus [4]): 14.79 mg; Activity (Rattus norvegicus [5]): 16.88 mg; Activity (Rattus norvegicus [6]): 2.31 mg; Activity (Rattus norvegicus [7]): 2.64 mg
0.71	O=C1NC(CS)C(=O)N2Cc3[nH]c4ccccc4c3C[C@@H]12 (single isomer, unassigned)	9.06	2.88	

Second part, the compound before the results:

Structure (SMILES)	log K [3]	Activity (Rattus norvegicus [1]) [mg]	Activity (Rattus norvegicus [2]) [mg]	other results
C[C@@H]1NC(=O)[C@@H]2Cc3c([nH]c4ccccc34)CN2C1=O	0.47	12.05	3.83	
O=C1N[C@@H](Cc2ccccc2)C(=O)N2Cc3[nH]c4ccccc4c3C[C@@H]12	1.05	8.58	1.33	Activity (Rattus norvegicus [4]): 13.3 mg; Activity (Rattus norvegicus [5]): 15.3 mg; Activity (Rattus norvegicus [6]): 2.08 mg; Activity (Rattus norvegicus [7]): 2.39 mg
O=C1N[C@@H](Cc2ccc(O)cc2)C(=O)N2Cc3[nH]c4ccccc4c3C[C@@H]12	0.01	10.49	3.3	
O=C1NCC(=O)N2Cc3[nH]c4ccccc4c3C[C@@H]12	0.19	10.68	3.39	Activity (Rattus norvegicus [8]): 11.57 mg; Activity (Rattus norvegicus [9]): 3.67 mg
NC(=O)CC[C@@H]1NC(=O)[C@@H]2Cc3c([nH]c4ccccc34)CN2C1=O	0.28	11.1	3.52	
O=C(O)CC[C@@H]1NC(=O)[C@@H]2Cc3c([nH]c4ccccc34)CN2C1=O	0.21	10.42	3.31	
O=C(O)C[C@@H]1NC(=O)[C@@H]2Cc3c([nH]c4ccccc34)CN2C1=O	0.15	12.26	3.89	Activity (Rattus norvegicus [8]): 12.42 mg; Activity (Rattus norvegicus [9]): 3.94 mg
N=C(N)NCCC[C@@H]1NC(=O)[C@@H]2Cc3c([nH]c4ccccc34)CN2C1=O	-0.58	8.62	1.22	Activity (Rattus norvegicus [4]): 14.52 mg; Activity (Rattus norvegicus [5]): 15.71 mg; Activity (Rattus norvegicus [6]): 2.27 mg; Activity (Rattus norvegicus [7]): 2.45 mg
CC(C)C[C@@H]1NC(=O)[C@@H]2Cc3c([nH]c4ccccc34)CN2C1=O	1.32	10.4	3.3	
CC(O)[C@@H]1NC(=O)[C@@H]2Cc3c([nH]c4ccccc34)CN2C1=O (stereo partly drawn)	-0.14	11.49	3.65	
CC(=O)Oc1ccccc1C(=O)O [ASPIRIN]				Activity (Rattus norvegicus [12]): 7.56 mg; Activity (Rattus norvegicus [13]): 2.4 mg
